From ChEMBL document CHEMBL5096220, “Selective Inhibition of the Periodontal Pathogen Porphyromonas gingivalis by Third-Generation Zafirlukast Derivatives” (J Med Chem, 2022)
Active and inactive are the calls of the source. No cut-off for these calls is given here.

Tests used:
Actinomyces naeslundii = assay: Antibacterial activity against Actinomyces naeslundii ATCC 49340 assessed as growth inhibition at 100 uM measured after 24 hrs by WST-1 assay relative to control; assay type: functional; parameters: scale not given: the % may be the effect or the level left
Summary of the method: (§1)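 A. naeslundii ATCC 49340 (anaerobic) and S. sanguinis ATCC 10556 (aerobic) were grown in BHI with 5 μg/mL hemin and 1 μg/mL menadione to log phase, 10^8 cells/well. They were exposed to 1, 10 or 100 μM for 24 h, then WST-1 was added. […] Controls: DMSO, penicillin/streptomycin 1X.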

Porphyromonas gingivalis [1] = assay: Bactericidal activity against Porphyromonas gingivalis ATCC 33277 assessed as reduction in colony formation at 100 uM measured 24 hrs […] relative to control; assay type: functional; parameters: scale not given: the % may be the effect or the level left; details: in the assay text read “CFU assay” for “safranin staining”
Summary of the method: (§2)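 P. gingivalis ATCC 33277 (10^8/well) was grown anaerobically in supplemented BHI and treated 24 h at 1, 10 or 100 μM in DMSO. Cultures were diluted 1:400 and plated on blood agar; colonies were counted after 5 days anaerobic incubation. % inhibition was based on CFUs/mL vs medium-only cultures, three independent replicates. Controls: tetracycline 2.81 μM, DMSO.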

Fusobacterium nucleatum = assay: Antibacterial activity against Fusobacterium nucleatum ATCC 25586 assessed as growth inhibition at 100 uM measured after 24 hrs by WST-1 assay relative to control; assay type: functional; parameters: scale not given: the % may be the effect or the level left
Summary of the method: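 F. nucleatum ATCC 25586 was grown anaerobically in hemin/menadione-supplemented BHI to log phase, 10^8 cells/well. Treatment was 1, 10 or 100 μM for 24 h. WST-1 absorbance at 405 nm was read 30 min after reagent addition. % inhibition was calculated vs medium-only cultures, six independent replicates. Controls: DMSO, tetracycline 2.81 μM.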

Streptococcus sanguinis = assay: Antibacterial activity against Streptococcus sanguinis ATCC 10556 assessed as growth inhibition at 100 uM measured after 24 hrs by WST-1 assay relative to control; assay type: functional; parameters: scale not given: the % may be the effect or the level left; summary of the method: as §1
Porphyromonas gingivalis [2] = assay: Antibacterial activity against Porphyromonas gingivalis ATCC 33277 assessed as growth inhibition at 100 uM measured after 30 mins by WST-1 assay relative to control; assay type: functional; parameters: scale not given: the % may be the effect or the level left
Summary of the method: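 P. gingivalis ATCC 33277 (10^8 cells/well) was grown to log phase in supplemented BHI under anaerobic conditions and incubated 24 h with treatments. WST-1 A405 was read 30 min after reagent addition. Growth inhibition was calculated relative to medium-only cultures, six independent replicates per condition.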

Erythrocyte = assay: Hemolytic activity in mouse RBC upto 100 uM incubated for 1 hr; assay type: toxicity, cell-based
Summary of the method: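 Murine red blood cells incubated with compound at 3.13 to 100 μM for 1 h at 37 °C. PBS only was the negative control; Triton X-100 (1% v/v) set 100% hemolysis.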

Porphyromonas gingivalis [3] = assay: Antibacterial activity against Porphyromonas gingivalis ATCC 33277 assessed as growth inhibition at 25 uM measured after 24 hrs by WST-1 assay relative to control; assay type: functional; parameters: scale not given: the % may be the effect or the level left
Summary of the method: (§3)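 Log-phase P. gingivalis ATCC 33277 was grown anaerobically in hemin/menadione-supplemented BHI, 10^8 cells/well, and treated for 24 h (DMSO vehicle). […] Derivatives: six independent replicates; controls: 42 replicates.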

Porphyromonas gingivalis [4] = assay: Antibacterial activity against Porphyromonas gingivalis ATCC 33277 assessed as growth inhibition at 50 uM measured after 24 hrs by WST-1 assay relative to control; assay type: functional; parameters: scale not given: the % may be the effect or the level left; summary of the method: as §3
HEK293 = assay: Cytotoxicity against HEK293 cells assessed as cell survival rate upto 31.3 microg/ml measured after 24 hrs by resazurin dye based analysis; assay type: functional; details: Homo sapiens, dose <= 31.3 µg/ml
Summary of the method: (§4)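 HEK-293 and HepG2 cells were maintained in DMEM with 10% FBS and 1% Pen/Strep at 37 °C, 5% CO2. Compounds were tested over 0–62.6 μg/mL. Survival values above 100% were normalized to 100%.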

[5] = Hemolytic activity in mouse RBC at 100 uM incubated for 1 hr; assay type: toxicity, cell-based, Erythrocyte; details: mouse red blood cells (erythrocytes), read-out: Activity
Summary of the method: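 Murine red blood cells were incubated 1 h at 37 °C with compounds at 3.13–100 μM. PBS served as the negative control and Triton X-100 (1% v/v) as the 100% hemolysis reference.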

Porphyromonas gingivalis [6] = assay: Antibiofilm activity against Porphyromonas gingivalis ATCC 33277 assessed as inhibition of biofilm at 100 uM measured after 48 hrs by safranin staining relative to control; assay type: functional; parameters: scale not given: the % may be the effect or the level left
Summary of the method: (§5)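 Biofilm formation: P. gingivalis ATCC 33277 (10^8 cells/well) was grown in supplemented BHI under anaerobic conditions with gentle shaking, exposed to 10, 25, 50 or 100 μM for 48 h. Biomass was stained with 0.1% safranin and A492 measured. Biofilm growth % = 100×OD treated/OD DMSO control. Positive controls: tetracycline 2.81 μM.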

Porphyromonas gingivalis [7] = assay: Bactericidal activity against Porphyromonas gingivalis ATCC 33277 assessed as reduction in colony formation at 10 uM measured 24 hrs by safranin staining relative to control; assay type: functional; details: in the assay text read “CFU assay” for “safranin staining”; summary of the method: as §2
Porphyromonas gingivalis [8] = assay: Antibacterial activity against Porphyromonas gingivalis assessed as reduction of CFU at 10 uM incubated for 5 days measured by […]; assay type: functional, organism-based; details: time 5.0 day; summary of the method: as §2
[9] = Cytotoxicity against human OKF6 cells assessed as morphological change at 100 uM […]; assay type: toxicity, cell-based; details: okf6, 100 µM
Summary of the method: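 OKF6 oral keratinocytes were treated 24 h at 10 or 100 μM. Cell morphology and density were examined by microscopy across the entire well. Controls: medium, 1% DMSO, staurosporine 8 μM.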

HepG2 = assay: Cytotoxicity against human HepG2 cells assessed as cell survival rate at upto 31.3 to 62.6 microg/ml measured after 24 hrs by resazurin dye based analysis relative to control; assay type: functional; details: dose 31.3-62.6 µg/ml, at 31.3 to 62.6 µg/mL; summary of the method: as §4
Porphyromonas gingivalis [10] = assay: Antibiofilm activity against Porphyromonas gingivalis ATCC 33277 assessed as inhibition of biofilm at 10 uM measured after 48 hrs by safranin staining relative to control; assay type: functional; parameters: scale not given: the % may be the effect or the level left; summary of the method: as §5
[11] = Cytotoxicity against human OKF6 cells assessed as reduction in cell viability at 10 uM by Annexin V-FITC/PI staining based flow cytometric analysis relative to control; assay type: toxicity; details: okf6, 10 µM
Summary of the method: (§6)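 OKF6 keratinocytes were exposed 24 h to 10 or 100 μM. Apoptosis/necrosis was assessed by FITC-Annexin V staining and flow cytometry, ≥10,000 events per condition, in duplicate across two independent experiments. Controls: medium, 1% DMSO, staurosporine 8 μM.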

Porphyromonas gingivalis [12] = assay: Antibiofilm activity against Porphyromonas gingivalis ATCC 33277 assessed as inhibition of biofilm at 50 uM measured after 48 hrs by safranin staining relative to control; assay type: functional; parameters: scale not given: the % may be the effect or the level left; summary of the method: as §5
[13] = Cytotoxicity against human OKF6 cells assessed as reduction in cell viability at 100 uM by Annexin V-FITC/PI staining based flow cytometric analysis relative to control; assay type: toxicity; details: okf6, 100 µM; summary of the method: as §6
Porphyromonas gingivalis [14] = assay: Antibiofilm activity against Porphyromonas gingivalis ATCC 33277 assessed as inhibition of biofilm at 25 uM measured after 48 hrs by safranin staining relative to control; assay type: functional; parameters: scale not given: the % may be the effect or the level left; summary of the method: as §5
Porphyromonas gingivalis [15] = assay: Antibacterial activity against Porphyromonas gingivalis ATCC 33277 assessed as growth inhibition at 1 uM measured after 24 hrs by WST-1 assay relative to control; assay type: functional; parameters: scale not given: the % may be the effect or the level left; summary of the method: as §3
Porphyromonas gingivalis [16] = assay: Antibacterial activity against Porphyromonas gingivalis ATCC 33277 assessed as growth inhibition at 10 uM measured after 24 hrs by WST-1 assay relative to control; assay type: functional; parameters: scale not given: the % may be the effect or the level left; summary of the method: as §3
[17] = Hemolytic activity in mouse RBC at 27 microg/ml incubated for 1 hr; assay type: toxicity, cell-based, Erythrocyte; details: mouse red blood cells (erythrocytes), at 27 µg/mL, read-out: Activity
Porphyromonas gingivalis [18] = assay: Antibiofilm activity against Porphyromonas gingivalis ATCC 33277 assessed as inhibition of biofilm at 10 to 100 uM measured after 48 hrs by safranin staining relative to control; assay type: functional; parameters: scale not given: the % may be the effect or the level left; details: dose 10-100 µM; summary of the method: as §5
Porphyromonas gingivalis [19] = assay: Antibacterial activity against Porphyromonas gingivalis ATCC 33277 assessed as growth inhibition at 1 to 100 uM measured after 24 hrs by WST-1 assay relative to control; assay type: functional; parameters: scale not given: the % may be the effect or the level left; details: dose 1-100 µM; summary of the method: as §3
Porphyromonas gingivalis [20] = assay: Antibacterial activity against Porphyromonas gingivalis at 100 uM incubated for 5 days measured by […] relative to control; assay type: functional; details: dose 10 µM; time 5 day; in the assay text read “10 uM” for “100 uM”; summary of the method: as §2

COc1ccc(Cc2cn(C)c3ccc([N+](=O)[O-])cc23)cc1C(=O)NS(=O)(=O)c1c(F)cccc1F
Activity (Actinomyces naeslundii): 40% | Activity (Porphyromonas gingivalis [1]): 100% | Activity (Fusobacterium nucleatum): 76% | Activity (Streptococcus sanguinis): 40% | Activity (Porphyromonas gingivalis [2]): 61%

CCCn1cc(Cc2ccc(OC)c(C(=O)NS(=O)(=O)c3ccccc3F)c2)c2cc([N+](=O)[O-])ccc21
Activity (Erythrocyte): <= 25%

COc1cc(C(=O)NS(=O)(=O)c2ccccc2C)ccc1Cc1cn(C)c2ccc(NC(=O)OC3CCCC3)cc12 [ZAFIRLUKAST]
Activity (Porphyromonas gingivalis [3]): 74% | Activity (Porphyromonas gingivalis [4]): 88% | Activity (HEK293): Not toxic | hemolysis at 1 h, 100 µM [5]: 72% | Activity (Porphyromonas gingivalis [6]): 58%

COc1ccc(Cc2cn(C)c3ccc([N+](=O)[O-])cc23)cc1C(=O)NS(=O)(=O)c1ccccc1Br
Activity (Porphyromonas gingivalis [1]): 100% | Activity (Porphyromonas gingivalis [7]): Active | Activity (Porphyromonas gingivalis [8]): Active | Activity [9]: Toxic | Activity (HepG2): >76% | Activity (Porphyromonas gingivalis [2]): 61%

CN(C)[C@@H]1C(O)=C(C(N)=O)C(=O)[C@@]2(O)C(O)=C3C(=O)c4c(O)cccc4[C@@](C)(O)[C@H]3C[C@@H]12 [TETRACYCLINE]
Activity (Porphyromonas gingivalis [6]): 57%

CCCCn1cc(Cc2ccc(OC)c(C(=O)NS(=O)(=O)c3ccccc3F)c2)c2cc([N+](=O)[O-])ccc21
Activity (Erythrocyte): <= 25%

COc1ccc(Cc2cn(CC(C)C)c3ccc([N+](=O)[O-])cc23)cc1C(=O)NS(=O)(=O)c1ccc([N+](=O)[O-])cc1
Activity (Porphyromonas gingivalis [1]): 100% | Activity (Porphyromonas gingivalis [2]): 73%

COc1ccc(Cc2cn(C)c3ccc([N+](=O)[O-])cc23)cc1C(=O)NS(=O)(=O)c1ccccc1Cl
Activity (Porphyromonas gingivalis [10]): 53% | Activity (Porphyromonas gingivalis [1]): 100% | Activity [11]: 9% | Activity (Porphyromonas gingivalis [7]): Active | Activity (Porphyromonas gingivalis [8]): Active | Activity (Porphyromonas gingivalis [12]): 58% | Activity [9]: Toxic | Activity [13]: 5% | Activity (HepG2): >76% | Activity (Porphyromonas gingivalis [2]): 61% | Activity (Porphyromonas gingivalis [14]): 55%

CCn1cc(Cc2ccc(OC)c(C(=O)NS(=O)(=O)c3ccc([N+](=O)[O-])cc3)c2)c2cc([N+](=O)[O-])ccc21
Activity (Porphyromonas gingivalis [15]): 6% | Activity (Porphyromonas gingivalis [16]): 77% | Activity (Porphyromonas gingivalis [1]): 100% | Activity (Porphyromonas gingivalis [7]): 19%

C[C@@H]1[C@H](O)[C@@H](C)/C=C/C=C/C=C/C=C/C=C/C=C/C=C/[C@H](O[C@@H]2O[C@H](C)[C@@H](O)[C@H](N)[C@@H]2O)C[C@@H]2O[C@](O)(C[C@@H](O)C[C@@H](O)[C@H](O)CC[C@@H](O)C[C@@H](O)CC(=O)O[C@H]1C)C[C@H](O)[C@H]2C(=O)O [AMPHOTERICIN B]
hemolysis at 1 h, 27 microg/ml [17]: 0%

COc1ccc(Cc2cn(C)c3ccc([N+](=O)[O-])cc23)cc1C(=O)NS(=O)(=O)c1ccc([N+](=O)[O-])cc1
Activity (Porphyromonas gingivalis [15]): 0% | Activity (Porphyromonas gingivalis [16]): 63% | Activity (Porphyromonas gingivalis [1]): 100% | Activity (Porphyromonas gingivalis [18]): 86% | Activity (Porphyromonas gingivalis [7]): Active

CCCCn1cc(Cc2ccc(OC)c(C(=O)NS(=O)(=O)c3ccc([N+](=O)[O-])cc3)c2)c2cc([N+](=O)[O-])ccc21
Activity (Porphyromonas gingivalis [16]): 77% | Activity (Porphyromonas gingivalis [1]): 100% | Activity [11]: 63% | Activity (Erythrocyte): <= 15% | Activity (Porphyromonas gingivalis [19]): 69% | Activity (Porphyromonas gingivalis [12]): 63% | Activity [13]: 23% | Activity (Porphyromonas gingivalis [6]): 57% | Activity (Porphyromonas gingivalis [20]): 71%

CCCn1cc(Cc2ccc(OC)c(C(=O)NS(=O)(=O)c3ccc([N+](=O)[O-])cc3)c2)c2cc([N+](=O)[O-])ccc21
Activity (Porphyromonas gingivalis [16]): 77% | Activity (Porphyromonas gingivalis [1]): 100% | Activity (Erythrocyte): <= 15% | Activity (Porphyromonas gingivalis [19]): 60%

COc1ccc(Cc2cn(C)c3ccc([N+](=O)[O-])cc23)cc1C(=O)NS(=O)(=O)c1ccccc1F
Activity (Porphyromonas gingivalis [1]): 100% | Activity (Porphyromonas gingivalis [7]): 96% | Activity (HepG2): >76% | Activity (Porphyromonas gingivalis [2]): 61% | Activity (Porphyromonas gingivalis [14]): 52%
